From ChEMBL document CHEMBL2069238, “Discovery of potent and selective rhodanine type IKKβ inhibitors by hit-to-lead strategy” (Bioorg Med Chem Lett, 2012)

How the values were obtained:
[1] = target: T1, Inhibitor of nuclear factor kappa-B kinase subunit beta (Homo sapiens) (UniProt O14920); assay: Inhibition of IKKbeta using 5FAM-GRHDSGLDSMK-NH2 as substrate at 10 uM incubated for 10 mins prior to substrate addition by IMAP-TR-FRET assay
T1 sequence (whole entry): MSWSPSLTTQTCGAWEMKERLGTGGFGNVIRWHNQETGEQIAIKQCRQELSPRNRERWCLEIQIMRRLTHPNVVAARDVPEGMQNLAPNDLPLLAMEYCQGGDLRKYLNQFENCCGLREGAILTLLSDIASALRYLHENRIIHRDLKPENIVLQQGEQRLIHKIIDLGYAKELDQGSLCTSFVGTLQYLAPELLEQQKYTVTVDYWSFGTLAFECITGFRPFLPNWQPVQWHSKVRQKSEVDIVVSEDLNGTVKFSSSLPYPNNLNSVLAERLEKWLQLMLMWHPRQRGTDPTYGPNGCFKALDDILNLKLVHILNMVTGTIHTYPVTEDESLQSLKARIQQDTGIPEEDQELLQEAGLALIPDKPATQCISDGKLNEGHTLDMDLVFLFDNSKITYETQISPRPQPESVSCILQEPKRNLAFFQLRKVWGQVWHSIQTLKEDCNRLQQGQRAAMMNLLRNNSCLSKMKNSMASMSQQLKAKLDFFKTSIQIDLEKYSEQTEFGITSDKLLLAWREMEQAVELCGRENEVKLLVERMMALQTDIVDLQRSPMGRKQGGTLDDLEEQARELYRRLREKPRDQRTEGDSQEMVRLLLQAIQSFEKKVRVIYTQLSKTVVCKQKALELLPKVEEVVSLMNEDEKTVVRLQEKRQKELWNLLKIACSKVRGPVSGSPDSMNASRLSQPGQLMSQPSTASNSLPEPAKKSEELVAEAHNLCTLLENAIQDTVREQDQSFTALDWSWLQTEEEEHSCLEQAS

[2] = target: T2, Inhibitor of nuclear factor kappa-B kinase subunit beta (Homo sapiens, UniProt O14920); assay: Inhibition of IKKbeta using 5FAM-GRHDSGLDSMK-NH2 as substrate incubated for 10 mins prior to substrate addition by IMAP-TR-FRET assay
T2 sequence (O14920 whole entry): T1 sequence (whole entry)

[3] = target: T1, Inhibitor of nuclear factor kappa-B kinase subunit beta (Homo sapiens); assay: Inhibition of IKKbeta in human HeLa cells assessed as inhibition of TPA-induced NFkappaB activation at 10 uM incubated for 1 hr prior to TPA-challenge measured after 8 hrs by luciferase reporter gene assay; assay type: cell-based
In short: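 HeLa cells transfected with an NF-κB luciferase reporter plasmid, pre-treated with inhibitor for 1 h, then stimulated with TPA (50 ng/mL) for 8 h. Luciferase activity normalized to protein content of each extract, expressed as relative luciferase units per mg versus non-treated cells; n = 3.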

[4] = target: T3, Inhibitor of nuclear factor kappa-B kinase subunit beta (Mus musculus, UniProt O88351); assay: Inhibition of IKKbeta in mouse CIA model splenocytes assessed as inhibition of TNFalpha production after 72 hrs by ELISA; assay type: cell-based
T3 sequence (O88351 whole entry): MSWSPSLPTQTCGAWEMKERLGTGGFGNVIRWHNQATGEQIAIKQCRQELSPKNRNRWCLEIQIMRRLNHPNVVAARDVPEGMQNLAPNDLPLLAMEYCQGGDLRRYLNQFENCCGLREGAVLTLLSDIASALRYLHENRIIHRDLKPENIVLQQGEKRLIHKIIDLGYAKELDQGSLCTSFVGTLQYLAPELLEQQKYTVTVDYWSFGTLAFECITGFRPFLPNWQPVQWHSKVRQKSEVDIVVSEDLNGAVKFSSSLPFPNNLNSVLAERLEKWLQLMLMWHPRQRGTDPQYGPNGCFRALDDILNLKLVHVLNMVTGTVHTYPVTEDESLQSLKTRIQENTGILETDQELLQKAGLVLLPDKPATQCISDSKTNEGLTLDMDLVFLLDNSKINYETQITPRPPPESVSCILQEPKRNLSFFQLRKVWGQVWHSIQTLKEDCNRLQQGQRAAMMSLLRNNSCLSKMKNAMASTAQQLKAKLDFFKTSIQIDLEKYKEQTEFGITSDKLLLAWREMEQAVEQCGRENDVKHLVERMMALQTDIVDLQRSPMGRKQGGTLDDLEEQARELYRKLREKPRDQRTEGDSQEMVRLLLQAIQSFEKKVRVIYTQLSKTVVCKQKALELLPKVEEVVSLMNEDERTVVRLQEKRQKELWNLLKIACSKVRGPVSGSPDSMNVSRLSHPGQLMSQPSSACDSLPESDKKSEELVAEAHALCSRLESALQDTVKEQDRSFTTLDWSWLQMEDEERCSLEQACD
In short: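 Spleens from collagen type II-immunized mice were taken 8 weeks after primary immunization. Red cells were lysed with 0.83% ammonium chloride, and cells were strained and resuspended in RPMI 1640 at 1 × 10^6 cells/well, then exposed to inhibitor for 72 h. Supernatant TNFα was measured by sandwich ELISA with an alkaline phosphatase chromogenic read at 405 nm, quantified against a recombinant murine TNFα standard curve.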

[5] = target: T4, Inhibitor of nuclear factor kappa-B kinase subunit alpha (Homo sapiens, UniProt O15111); assay: Inhibition of IKKalpha
T4 sequence (O15111 whole entry): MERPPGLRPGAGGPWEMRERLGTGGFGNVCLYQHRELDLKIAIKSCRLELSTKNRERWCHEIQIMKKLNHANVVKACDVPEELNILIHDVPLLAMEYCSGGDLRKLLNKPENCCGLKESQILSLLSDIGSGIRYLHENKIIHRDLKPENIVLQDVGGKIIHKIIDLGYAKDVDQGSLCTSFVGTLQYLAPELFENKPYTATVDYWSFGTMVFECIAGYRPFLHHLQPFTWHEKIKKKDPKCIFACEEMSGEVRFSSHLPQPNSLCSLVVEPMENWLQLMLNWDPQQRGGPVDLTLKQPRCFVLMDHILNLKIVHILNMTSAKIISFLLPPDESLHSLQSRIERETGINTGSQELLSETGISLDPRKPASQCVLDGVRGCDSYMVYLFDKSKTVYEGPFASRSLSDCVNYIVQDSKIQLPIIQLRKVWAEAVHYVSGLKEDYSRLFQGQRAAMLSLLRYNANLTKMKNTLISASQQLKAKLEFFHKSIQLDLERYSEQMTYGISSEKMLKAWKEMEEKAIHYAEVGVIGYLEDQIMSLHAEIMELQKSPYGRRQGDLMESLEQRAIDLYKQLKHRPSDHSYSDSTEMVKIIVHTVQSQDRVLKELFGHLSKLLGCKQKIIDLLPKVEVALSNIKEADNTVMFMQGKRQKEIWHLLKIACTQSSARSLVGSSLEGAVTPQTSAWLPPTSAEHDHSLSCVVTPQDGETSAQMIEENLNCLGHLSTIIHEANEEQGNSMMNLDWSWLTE

[6] = target: Mitogen-activated protein kinase 11 (Homo sapiens, UniProt Q15759); assay: Inhibition of MAPK p38beta
[7] = target: Mitogen-activated protein kinase 14 (Homo sapiens, UniProt Q16539); assay: Inhibition of MAPK p38alpha
[8] = target: Mitogen-activated protein kinase 10 (Homo sapiens, UniProt P53779); assay: Inhibition of JNK3
[9] = target: Mitogen-activated protein kinase 9 (Homo sapiens, UniProt P45984); assay: Inhibition of JNK2
[10] = target: Mitogen-activated protein kinase 8 (Homo sapiens, UniProt P45983); assay: Inhibition of JNK1
Mitogen-activated protein kinase 8, sequence (P45983 whole entry): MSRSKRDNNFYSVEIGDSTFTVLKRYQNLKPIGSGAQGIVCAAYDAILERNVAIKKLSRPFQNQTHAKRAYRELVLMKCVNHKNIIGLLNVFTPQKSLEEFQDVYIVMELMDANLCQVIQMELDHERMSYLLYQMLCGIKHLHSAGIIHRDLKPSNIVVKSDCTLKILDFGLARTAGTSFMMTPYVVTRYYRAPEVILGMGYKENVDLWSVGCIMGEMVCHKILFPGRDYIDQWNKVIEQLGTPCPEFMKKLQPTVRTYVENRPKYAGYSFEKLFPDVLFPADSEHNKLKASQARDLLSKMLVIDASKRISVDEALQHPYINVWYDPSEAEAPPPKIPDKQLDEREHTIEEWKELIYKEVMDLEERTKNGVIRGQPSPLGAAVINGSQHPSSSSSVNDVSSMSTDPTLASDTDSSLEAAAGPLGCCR

Mitogen-activated protein kinase 10, sequence (P53779 whole entry): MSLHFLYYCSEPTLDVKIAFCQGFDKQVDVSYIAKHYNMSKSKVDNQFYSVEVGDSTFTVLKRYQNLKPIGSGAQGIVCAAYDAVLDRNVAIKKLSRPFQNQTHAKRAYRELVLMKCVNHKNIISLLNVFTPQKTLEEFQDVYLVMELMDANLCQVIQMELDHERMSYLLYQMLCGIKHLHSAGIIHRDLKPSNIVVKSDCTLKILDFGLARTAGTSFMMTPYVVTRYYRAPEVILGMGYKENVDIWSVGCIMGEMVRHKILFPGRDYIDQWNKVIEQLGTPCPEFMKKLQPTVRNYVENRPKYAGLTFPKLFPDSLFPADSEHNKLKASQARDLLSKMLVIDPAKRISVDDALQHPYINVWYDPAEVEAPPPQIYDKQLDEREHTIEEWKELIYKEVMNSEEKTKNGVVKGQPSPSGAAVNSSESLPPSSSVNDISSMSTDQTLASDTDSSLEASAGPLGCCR
Mitogen-activated protein kinase 9, sequence (P45984 whole entry): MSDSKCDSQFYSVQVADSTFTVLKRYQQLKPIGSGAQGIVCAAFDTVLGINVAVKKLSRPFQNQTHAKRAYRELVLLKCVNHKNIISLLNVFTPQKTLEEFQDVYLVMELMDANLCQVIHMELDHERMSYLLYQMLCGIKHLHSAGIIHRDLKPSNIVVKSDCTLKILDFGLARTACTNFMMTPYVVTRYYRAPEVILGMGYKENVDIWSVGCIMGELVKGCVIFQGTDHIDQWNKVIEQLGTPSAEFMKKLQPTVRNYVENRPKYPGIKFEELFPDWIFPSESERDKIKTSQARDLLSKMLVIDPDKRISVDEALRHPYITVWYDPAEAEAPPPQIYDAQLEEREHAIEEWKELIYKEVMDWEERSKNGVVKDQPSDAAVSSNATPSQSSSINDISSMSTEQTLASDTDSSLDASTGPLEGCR
Mitogen-activated protein kinase 14, sequence (Q16539 whole entry): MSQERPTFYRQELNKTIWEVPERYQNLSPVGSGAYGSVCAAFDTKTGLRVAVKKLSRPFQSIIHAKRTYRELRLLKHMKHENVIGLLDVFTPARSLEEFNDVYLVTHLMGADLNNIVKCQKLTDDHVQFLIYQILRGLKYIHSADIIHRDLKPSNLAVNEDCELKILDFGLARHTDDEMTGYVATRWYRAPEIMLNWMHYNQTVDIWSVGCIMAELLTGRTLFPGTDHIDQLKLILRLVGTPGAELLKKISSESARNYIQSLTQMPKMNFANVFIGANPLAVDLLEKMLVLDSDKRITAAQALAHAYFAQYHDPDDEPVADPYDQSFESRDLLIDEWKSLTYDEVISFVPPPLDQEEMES
Mitogen-activated protein kinase 11, sequence (Q15759 whole entry): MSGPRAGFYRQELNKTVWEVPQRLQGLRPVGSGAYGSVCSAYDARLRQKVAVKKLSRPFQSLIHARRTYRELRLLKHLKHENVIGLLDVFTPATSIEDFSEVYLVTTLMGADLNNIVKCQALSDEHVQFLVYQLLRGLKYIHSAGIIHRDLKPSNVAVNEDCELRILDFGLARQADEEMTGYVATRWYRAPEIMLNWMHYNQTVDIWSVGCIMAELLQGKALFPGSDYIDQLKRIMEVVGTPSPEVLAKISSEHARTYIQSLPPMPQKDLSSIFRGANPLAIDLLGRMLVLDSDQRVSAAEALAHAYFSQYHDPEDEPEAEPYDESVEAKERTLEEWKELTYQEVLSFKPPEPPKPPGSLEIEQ

| SMILES | inhibition [1] [%] | IC50 [2] [µM] | inhibition [3] [%] | IC50 [4] [µM] | other results |
| --- | --- | --- | --- | --- | --- |
| CN1CCN(CCCCCOc2ccc(N3C(=O)/C(=C/c4ccc(Oc5ccc(C(N)=O)cc5)cc4)SC3=S)cc2)CC1 | 89.3 | 0.16 |  |  |  |
| CCN(CC)CCCOc1ccc(N2C(=O)/C(=C/C=C/c3ccc(N(C)C)cc3)SC2=S)cc1 | 28.1 |  |  |  |  |
| CCN(CC)CCCOc1ccc(N2C(=O)/C(=C/c3ccc(Oc4ccccc4C(N)=O)cc3)SC2=S)cc1 | 4.8 |  |  |  |  |
| CCN(CC)CCCOc1ccc(N2C(=O)/C(=C/C=C(c3ccccc3)c3ccccc3)SC2=S)cc1 | 52.6 | 14.1 |  |  |  |
| NC(=O)c1cccc(Oc2ccc(/C=C3\SC(=S)N(c4ccc(OCCCN5CCCCC5)cc4)C3=O)cc2)c1 | 83 | 6.3 | 42.1 | 30 |  |
| CCN(CC)CCCOc1ccc(N2C(=O)/C(=C/c3ccc(Oc4cccc(C(N)=O)c4)cc3)SC2=S)cc1 | 84.9 | 7.3 | 39.3 | 10 |  |
| N#Cc1c(C2CCCNC2)cc(-c2ccccc2O)nc1N (stereo not drawn) | 88.7 | 0.17 | 73.9 | 1.8 | IC50 [5]: 0.64 µM |
| NC(=O)c1ccc(Oc2ccc(/C=C3\SC(=S)N(c4ccc(OCCCN5CCCC5)cc4)C3=O)cc2)cc1 | 85.3 | 1.5 | 58.5 | 5 | IC50 [6]: > 30 µM; IC50 [7]: > 30 µM; IC50 [8]: > 30 µM; IC50 [9]: > 30 µM; IC50 [5]: > 30 µM; IC50 [10]: > 30 µM |
| CN1CCN(CCCOc2ccc(N3C(=O)/C(=C/c4ccc(Oc5ccc(C(N)=O)cc5)cc4)SC3=S)cc2)CC1 | 90.1 | 0.35 | 65.4 | 2 | IC50 [6]: > 30 µM; IC50 [7]: > 30 µM; IC50 [8]: > 30 µM; IC50 [9]: > 30 µM; IC50 [5]: > 30 µM; IC50 [10]: > 30 µM |
| CCN(CC)CCCOc1ccc(N2C(=O)/C(=C/c3c(Cl)cccc3Cl)SC2=S)cc1 | 3.4 |  |  |  |  |
| CCN(CC)CCCOc1ccc(N2C(=O)/C(=C/c3ccc(Cl)c(Cl)c3)SC2=S)cc1 | 61.8 | 9.3 |  |  |  |
| CCN(CC)CCOc1ccc(N2C(=O)/C(=C/c3ccc(Oc4ccccc4C(N)=O)cc3)SC2=S)cc1 | 1.6 |  |  |  |  |
| CCN(CC)CCCOc1ccc(N2C(=O)/C(=C/c3ccc(Oc4ccc(Cl)cc4)cc3)SC2=S)cc1 | 36.5 | 15.6 | 71.4 | 13 |  |
| CCN(CC)CCCOc1ccc(N2C(=O)/C(=C/c3ccc(Oc4ccc(C(N)=O)cc4)cc3)SC2=S)cc1 | 95.7 | 2.6 | 46.6 | 8 |  |
| NC(=O)c1ccccc1Oc1ccc(/C=C2\SC(=S)N(c3ccc(OCCCN4CCCC4)cc3)C2=O)cc1 | 21.3 |  |  |  |  |
| CCN(CC)CCCOc1ccc(N2C(=O)/C(=C/c3ccc(C(N)=O)cc3)SC2=S)cc1 | 15.5 |  |  |  |  |

| SMILES | inhibition [1] [%] | IC50 [2] [µM] | inhibition [3] [%] | IC50 [4] [µM] | other results |
| --- | --- | --- | --- | --- | --- |
| CCN(CC)CCCOc1ccc(N2C(=O)/C(=C/c3ccc(O)cc3)SC2=S)cc1 | 56 | 23.6 |  |  |  |
| CCN(CC)CCCOc1ccc(N2C(=O)/C(=C/c3ccncc3)SC2=S)cc1 | 3.2 |  |  |  |  |
| NC(=O)c1ccc(Oc2ccc(/C=C3\SC(=S)N(c4ccc(OCCCN5CCCCC5)cc4)C3=O)cc2)cc1 | 81.2 | 4.2 | 48.2 | 30 |  |
| NC(=O)c1cccc(Oc2ccc(/C=C3\SC(=S)N(c4ccc(OCCCN5CCCC5)cc4)C3=O)cc2)c1 | 57.3 | 6.3 | 57 | 7 |  |
| CCN(CC)CCCOc1ccc(N2C(=O)/C(=C/c3ccc4ccccc4c3)SC2=S)cc1 | 23.4 |  |  |  |  |
| CCN(CC)CCCOc1ccc(N2C(=O)/C(=C/c3ccc(-c4cccc(C(N)=O)c4)o3)SC2=S)cc1 | 87.1 | 5.7 | 59.1 |  |  |
| CN1CCN(CCCCOc2ccc(N3C(=O)/C(=C/c4ccc(Oc5ccc(C(N)=O)cc5)cc4)SC3=S)cc2)CC1 | 90.4 | 0.23 |  | 4 |  |
| CN1CCN(CCCOc2ccc(N3C(=O)/C(=C/c4ccc(Oc5cccc(C(N)=O)c5)cc4)SC3=S)cc2)CC1 | 86.8 | 1.5 | 64.7 | 5 | IC50 [6]: > 30 µM; IC50 [7]: > 30 µM; IC50 [8]: > 30 µM; IC50 [9]: > 30 µM; IC50 [5]: > 30 µM; IC50 [10]: > 30 µM |
| NC(=O)c1ccccc1Oc1ccc(/C=C2\SC(=S)N(c3ccc(OCCCN4CCCCC4)cc3)C2=O)cc1 | 18.6 |  |  |  |  |
| CCN(CC)CCCOc1ccc(N2C(=O)/C(=C/c3ccc(-c4ccc(C(N)=O)cc4)o3)SC2=S)cc1 | 77.2 | 3.3 | 57.4 |  |  |
| NC(=O)c1cccc(Oc2ccc(/C=C3\SC(=S)N(c4ccc(OCCCN5CCOCC5)cc4)C3=O)cc2)c1 | 48.8 |  |  |  |  |
| NC(=O)c1cccc(-c2ccc(/C=C3\SC(=S)N(c4ccc(OCCCN5CCOCC5)cc4)C3=O)o2)c1 | 2.1 |  |  |  |  |
| CCN(CC)CCOc1ccc(N2C(=O)/C(=C/c3ccc(Oc4cccc(C(N)=O)c4)cc3)SC2=S)cc1 | 17.1 |  | 57 | 7 |  |
| CCN(CC)CCOc1ccc(N2C(=O)/C(=C/c3ccc(Oc4ccc(C(N)=O)cc4)cc3)SC2=S)cc1 | 62.6 | 8.7 | 58.5 | 8 |  |
| CN1CCN(CCCOc2ccc(N3C(=O)/C(=C/c4ccc(Oc5ccccc5C(N)=O)cc4)SC3=S)cc2)CC1 | 52.7 | 8.5 | 42.4 | 12 |  |
